According to ChEMBL document CHEMBL1140918, “Candidate selection and preclinical evaluation of N-tert-butyl isoquine (GSK369796), an affordable and effective 4-aminoquinoline antimalarial for the 21st century” (J Med Chem, 2009):
pIC50: −log10 of the molar value. Active and inactive are the calls of the source. No cut-off for these calls is given here.

Experiments:
Heme [1] = experiment: Binding affinity to heme in 20 mM SDS surfactant assessed as equilibrium constant by UV-visible spectrophotometry
Heme [2] = experiment: Binding affinity to heme in 1.2 mM TX-100 surfactant assessed as equilibrium constant by UV-visible spectrophotometry
Heme [3] = experiment: Binding affinity to heme in DMSO assessed as equilibrium constant by UV-visible spectrophotometry; parameters: scale not given here
Outline: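 Haem titrations were run in buffered 40% DMSO so that haem stays monomeric and aggregation and μ-oxo dimer formation are minimised. Binding data were fitted mathematically to two alternative binding-process models to pick the best fit.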

Plasmodium yoelii [4] = experiment: Antimalarial activity as ED100 in peripheral blood against Plasmodium yoelii 17X infected CD1 mice (Mus musculus) after 4 days; format: functional
Rhesus monkey = experiment: Toxicity in monkey assessed as increase in QTc interval; format: organism-based, Macaca mulatta; conditions: in vivo
Outline: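 Repeat-dose toxicity studies in monkeys, with QTc intervals and ECG rhythm monitored.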

Heme [5] = experiment: Binding affinity to heme in 50 mM SDS surfactant assessed as equilibrium constant by UV-visible spectrophotometry
Heme [6] = experiment: Binding affinity to heme in 20 mM CTAB surfactant assessed as equilibrium constant by UV-visible spectrophotometry
Heme [7] = experiment: Binding affinity to heme in 5 mM CTAB surfactant assessed as equilibrium constant by UV-visible spectrophotometry
Heme [8] = experiment: Binding affinity to heme in […] CTAB surfactant assessed as equilibrium constant by UV-visible spectrophotometry
Plasmodium yoelii [9] = experiment: Antimalarial activity as reduced parasitaemia against Plasmodium yoelii 17X infected CD1 mice (Mus musculus) after 4 days; format: functional; conditions: 96 h
Homo sapiens = species on record: Homo sapiens; experiment: Protein binding in human; format: ADME, organism-based; conditions: in vivo
Outline: (§1)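 Protein binding and blood-cell association were assessed in vitro in plasma or whole blood from preclinical species and humans.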

Plasmodium yoelii [10] = experiment: Antimalarial activity as reduced parasitaemia at day 4 against Plasmodium yoelii 17X infected CD1 mice (Mus musculus) at 40 mg/kg; format: functional, organism-based; parameters: dose 40 mg/kg
Outline: (§2)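 Standard Peters 4-day test in female age-matched CD1 mice, randomised into groups of 5. Mice were infected iv on day 0 with 6.4 × 10^6 or 10.0 × 10^6 parasites (P. berghei or P. yoelii) from infected donors. Peripheral-blood parasitaemia was read by flow cytometry at day 4 and compared with vehicle-treated groups. Doses ranged up to 40 mg/kg.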

Mus musculus = species on record: Mus musculus; experiment: Protein binding in mouse; format: ADME, organism-based; conditions: in vivo; outline: as §1
[11] = target: Voltage-gated inwardly rectifying potassium channel KCNH2 (Homo sapiens, UniProt Q12809); experiment: Inhibition of human cloned ERG
Cytochrome P450 3A4 [12] = target: T1, Cytochrome P450 3A4 (Homo sapiens, UniProt P08684); experiment: Inhibition of human recombinant CYP3A4 using phenyl-piperazinyl-methyl-benzyl-resofurin as substrate; format: ADME
Outline: (§3)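 Concentration-dependent inhibition of major human cytochrome P450 isozymes (recombinant enzymes) was tested using fluorescent probe substrates. Mean IC50 values were reported.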

[13] = Oral bioavailability in monkey; format: ADME, organism-based, Macaca mulatta; conditions: rhesus monkey, in vivo
Outline: (§4)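 Single intravenous and oral doses were given to the mouse, rat, dog and/or monkey. Drug was measured in blood to derive blood clearance, elimination half-life and % oral bioavailability.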

Cytochrome P450 1A2 = target: T2, Cytochrome P450 1A2 (Homo sapiens, UniProt P05177); experiment: Inhibition of human recombinant CYP1A2; format: ADME; outline: as §3
T2 sequence (P05177 whole entry): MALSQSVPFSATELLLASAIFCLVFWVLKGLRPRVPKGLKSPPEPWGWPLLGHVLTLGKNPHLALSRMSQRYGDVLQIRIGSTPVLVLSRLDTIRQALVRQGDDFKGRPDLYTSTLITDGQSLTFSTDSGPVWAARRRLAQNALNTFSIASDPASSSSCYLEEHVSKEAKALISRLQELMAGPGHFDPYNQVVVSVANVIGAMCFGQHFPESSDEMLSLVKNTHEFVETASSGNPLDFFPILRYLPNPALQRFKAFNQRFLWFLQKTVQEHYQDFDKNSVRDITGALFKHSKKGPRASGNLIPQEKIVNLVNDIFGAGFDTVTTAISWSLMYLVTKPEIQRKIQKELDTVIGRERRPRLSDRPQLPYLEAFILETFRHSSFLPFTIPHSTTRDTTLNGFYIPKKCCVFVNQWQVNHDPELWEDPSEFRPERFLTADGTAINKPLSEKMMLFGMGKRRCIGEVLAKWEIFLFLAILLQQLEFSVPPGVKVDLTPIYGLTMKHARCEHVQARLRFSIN

Plasmodium falciparum [14] = experiment: Antimalarial activity against chloroquine-sensitive Plasmodium falciparum 3D7 in human erythrocytes after 48 hrs by [3H]hypoxanthine uptake; format: functional, organism-based
Outline: (§5)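 P. falciparum grown in human erythrocytes in RPMI 1640 with 25 mM HEPES, 32 mM NaHCO3 and 10% human serum, gassed 3% O2/4% CO2/93% N2. Assay at 2% parasitemia, 0.5% hematocrit, drug stocks in DMSO diluted in medium, in triplicate. After 24 h at 37 °C, [3H]-hypoxanthine added and incubation continued 24 h. Scintillation counting; IC50 by probit interpolation of log dose-response, three independent experiments.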

Plasmodium falciparum [15] = experiment: Antimalarial activity against chloroquine-sensitive Plasmodium falciparum HB3 in human erythrocytes after 48 hrs by [3H]hypoxanthine uptake; format: functional, organism-based; outline: as §5
Cytochrome P450 2D6 = Cytochrome P450 2D6 (Homo sapiens, UniProt P10635); experiment: Inhibition of human recombinant CYP2D6; format: ADME; outline: as §3
[16] = Clearance in iv and orally dosed dog blood; format: ADME, organism-based, Canis lupus familiaris; conditions: whole blood; outline: as §4
Cytochrome P450 3A4 [17] = target: T1, Cytochrome P450 3A4; experiment: Inhibition of human recombinant CYP3A4 using […] as substrate; format: ADME
Plasmodium berghei = experiment: Antimalarial activity as reduced parasitaemia against Plasmodium berghei ANKA infected CD1 mice (Mus musculus) after 4 days; format: functional; conditions: 96 h; outline: as §2
[18] = Clearance in iv and orally dosed monkey blood; format: ADME, organism-based, Macaca mulatta; conditions: rhesus monkey, whole blood; outline: as §4
Cytochrome P450 2C9 = Cytochrome P450 2C9 (Homo sapiens, UniProt P11712); experiment: Inhibition of human recombinant CYP2C9; format: ADME; outline: as §3
Plasmodium falciparum [19] = experiment: Antimalarial activity against chloroquine-resistant Plasmodium falciparum K1 in human erythrocytes after 48 hrs by [3H]hypoxanthine uptake; format: functional, organism-based; outline: as §5
Cytochrome P450 2C8 = target: T3, Cytochrome P450 2C8 (Homo sapiens, UniProt P10632); experiment: Inhibition of human recombinant CYP2C8; format: ADME; outline: as §3
T3 sequence (P10632 whole entry): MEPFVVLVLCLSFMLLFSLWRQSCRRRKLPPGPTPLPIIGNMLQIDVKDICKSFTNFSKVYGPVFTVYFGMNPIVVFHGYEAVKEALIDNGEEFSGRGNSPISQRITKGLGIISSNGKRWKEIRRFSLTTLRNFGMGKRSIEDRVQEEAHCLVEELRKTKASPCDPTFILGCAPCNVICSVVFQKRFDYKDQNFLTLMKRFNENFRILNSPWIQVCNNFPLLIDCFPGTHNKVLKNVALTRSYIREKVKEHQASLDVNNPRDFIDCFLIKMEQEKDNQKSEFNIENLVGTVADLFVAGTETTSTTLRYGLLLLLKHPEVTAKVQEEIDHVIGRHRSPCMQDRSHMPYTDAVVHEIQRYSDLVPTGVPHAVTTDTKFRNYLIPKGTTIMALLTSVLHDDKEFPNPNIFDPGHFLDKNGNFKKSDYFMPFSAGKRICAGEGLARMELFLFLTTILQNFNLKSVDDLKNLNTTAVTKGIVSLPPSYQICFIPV

Cytochrome P450 2C19 = Cytochrome P450 2C19 (Homo sapiens, UniProt P33261); experiment: Inhibition of human recombinant CYP2C19; format: ADME; outline: as §3
[20] = Clearance in iv and orally dosed mouse blood; format: ADME, organism-based; conditions: whole blood; outline: as §4
Plasmodium yoelii [21] = experiment: Antimalarial activity as ED100 in peripheral blood at day 23 against Plasmodium yoelii 17X infected CD1 mice (Mus musculus); format: functional
[22] = Oral bioavailability in rat; format: ADME, organism-based; conditions: in vivo; outline: as §4
[23] = Elimination half life in orally dosed monkey; format: ADME, organism-based, Macaca mulatta; conditions: rhesus monkey, in vivo, po; read-out: beta t1/2 (converted); outline: as §4
[24] = Oral bioavailability in mouse; format: ADME, organism-based; conditions: in vivo; outline: as §4
[25] = Ratio of drug level in blood to plasma in dog; format: ADME, cell-free, Canis lupus familiaris; conditions: read-out: BPR
Outline: (§6)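 Red blood cell association measured in vitro in whole blood from the species named, alongside plasma protein binding. Read-out is the ratio of drug concentration in whole blood to that in plasma.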

[26] = Oral bioavailability in dog; format: ADME, organism-based, Canis lupus familiaris; conditions: in vivo; outline: as §4
[27] = Elimination half life in orally dosed mouse; format: ADME, organism-based; conditions: in vivo, po, read-out: beta t1/2 (converted); outline: as §4
[28] = Ratio of drug level in blood to plasma in human; format: ADME, cell-free; conditions: read-out: BPR; outline: as §6
[29] = Clearance in iv and orally dosed rat blood; format: ADME, organism-based; conditions: whole blood; outline: as §4

T1 sequence (P08684 whole entry): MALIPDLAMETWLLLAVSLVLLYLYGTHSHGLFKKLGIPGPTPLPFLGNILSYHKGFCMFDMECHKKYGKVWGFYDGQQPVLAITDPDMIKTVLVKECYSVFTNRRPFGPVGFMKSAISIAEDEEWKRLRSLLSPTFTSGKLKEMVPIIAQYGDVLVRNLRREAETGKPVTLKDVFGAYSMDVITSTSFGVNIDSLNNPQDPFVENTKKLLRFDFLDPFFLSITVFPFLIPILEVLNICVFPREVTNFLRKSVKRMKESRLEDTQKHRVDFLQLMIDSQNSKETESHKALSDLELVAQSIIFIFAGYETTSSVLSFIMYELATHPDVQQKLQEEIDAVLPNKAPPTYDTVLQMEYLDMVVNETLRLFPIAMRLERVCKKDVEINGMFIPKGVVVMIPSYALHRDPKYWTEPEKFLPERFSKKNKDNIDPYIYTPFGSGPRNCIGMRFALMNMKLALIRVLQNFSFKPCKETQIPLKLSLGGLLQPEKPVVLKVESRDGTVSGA
Voltage-gated inwardly rectifying potassium channel KCNH2, sequence (Q12809 whole entry): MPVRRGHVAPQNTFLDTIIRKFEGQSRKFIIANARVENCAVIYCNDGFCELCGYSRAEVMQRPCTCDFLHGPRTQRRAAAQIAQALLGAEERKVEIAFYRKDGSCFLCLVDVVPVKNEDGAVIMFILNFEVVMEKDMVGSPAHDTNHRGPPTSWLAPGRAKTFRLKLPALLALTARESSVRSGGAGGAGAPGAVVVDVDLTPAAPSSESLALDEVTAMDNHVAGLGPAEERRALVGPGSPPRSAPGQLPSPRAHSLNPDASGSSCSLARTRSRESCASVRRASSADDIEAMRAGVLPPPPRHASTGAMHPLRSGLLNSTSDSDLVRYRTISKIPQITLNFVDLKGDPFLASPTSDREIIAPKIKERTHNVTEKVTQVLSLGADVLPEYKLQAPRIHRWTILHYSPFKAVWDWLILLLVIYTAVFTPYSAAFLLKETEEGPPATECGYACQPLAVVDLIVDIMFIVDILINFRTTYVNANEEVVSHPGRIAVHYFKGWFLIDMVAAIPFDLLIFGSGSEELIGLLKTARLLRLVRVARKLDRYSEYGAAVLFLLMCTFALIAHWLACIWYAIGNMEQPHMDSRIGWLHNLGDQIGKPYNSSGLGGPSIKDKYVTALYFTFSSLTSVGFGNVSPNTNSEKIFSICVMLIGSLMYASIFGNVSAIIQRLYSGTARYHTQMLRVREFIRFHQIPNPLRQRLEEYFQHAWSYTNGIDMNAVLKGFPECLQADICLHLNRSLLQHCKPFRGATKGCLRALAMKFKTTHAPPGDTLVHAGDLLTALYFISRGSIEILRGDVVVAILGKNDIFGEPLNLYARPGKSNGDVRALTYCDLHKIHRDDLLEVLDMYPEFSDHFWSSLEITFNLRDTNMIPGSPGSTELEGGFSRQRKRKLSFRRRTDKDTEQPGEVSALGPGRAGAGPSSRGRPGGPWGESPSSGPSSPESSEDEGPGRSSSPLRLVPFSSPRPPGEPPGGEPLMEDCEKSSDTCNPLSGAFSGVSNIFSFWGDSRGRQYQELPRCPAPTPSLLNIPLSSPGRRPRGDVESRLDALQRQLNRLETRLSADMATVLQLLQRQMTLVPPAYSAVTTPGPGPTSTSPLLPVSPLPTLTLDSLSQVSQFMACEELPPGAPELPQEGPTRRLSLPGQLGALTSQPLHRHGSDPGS
Cytochrome P450 2C9, sequence (P11712 whole entry): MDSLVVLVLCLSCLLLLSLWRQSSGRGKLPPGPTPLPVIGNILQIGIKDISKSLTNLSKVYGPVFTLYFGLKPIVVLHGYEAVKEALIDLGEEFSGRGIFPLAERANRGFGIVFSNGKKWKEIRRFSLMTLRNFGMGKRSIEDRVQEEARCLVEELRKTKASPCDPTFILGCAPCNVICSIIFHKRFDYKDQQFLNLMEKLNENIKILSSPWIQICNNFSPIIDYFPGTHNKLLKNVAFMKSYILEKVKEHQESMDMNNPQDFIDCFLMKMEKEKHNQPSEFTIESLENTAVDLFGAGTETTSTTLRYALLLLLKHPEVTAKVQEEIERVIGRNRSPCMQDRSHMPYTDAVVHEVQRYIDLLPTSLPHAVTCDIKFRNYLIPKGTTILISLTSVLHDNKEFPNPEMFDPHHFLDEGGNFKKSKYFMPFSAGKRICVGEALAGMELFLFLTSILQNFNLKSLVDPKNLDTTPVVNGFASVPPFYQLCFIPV
Cytochrome P450 2C19, sequence (P33261 whole entry): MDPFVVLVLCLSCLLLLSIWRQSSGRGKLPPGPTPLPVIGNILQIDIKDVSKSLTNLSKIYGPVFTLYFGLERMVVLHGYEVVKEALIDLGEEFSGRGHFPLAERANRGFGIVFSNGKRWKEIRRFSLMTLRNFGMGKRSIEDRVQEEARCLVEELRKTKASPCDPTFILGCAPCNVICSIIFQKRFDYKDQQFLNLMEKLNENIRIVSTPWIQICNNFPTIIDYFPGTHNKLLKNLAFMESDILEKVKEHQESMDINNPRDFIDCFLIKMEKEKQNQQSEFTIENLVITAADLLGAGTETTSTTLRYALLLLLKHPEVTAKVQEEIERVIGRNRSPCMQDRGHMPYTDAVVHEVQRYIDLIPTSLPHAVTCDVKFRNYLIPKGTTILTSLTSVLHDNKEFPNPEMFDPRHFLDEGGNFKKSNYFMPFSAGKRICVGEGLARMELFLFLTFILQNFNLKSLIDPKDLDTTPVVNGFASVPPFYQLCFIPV
Cytochrome P450 2D6, sequence (P10635 whole entry): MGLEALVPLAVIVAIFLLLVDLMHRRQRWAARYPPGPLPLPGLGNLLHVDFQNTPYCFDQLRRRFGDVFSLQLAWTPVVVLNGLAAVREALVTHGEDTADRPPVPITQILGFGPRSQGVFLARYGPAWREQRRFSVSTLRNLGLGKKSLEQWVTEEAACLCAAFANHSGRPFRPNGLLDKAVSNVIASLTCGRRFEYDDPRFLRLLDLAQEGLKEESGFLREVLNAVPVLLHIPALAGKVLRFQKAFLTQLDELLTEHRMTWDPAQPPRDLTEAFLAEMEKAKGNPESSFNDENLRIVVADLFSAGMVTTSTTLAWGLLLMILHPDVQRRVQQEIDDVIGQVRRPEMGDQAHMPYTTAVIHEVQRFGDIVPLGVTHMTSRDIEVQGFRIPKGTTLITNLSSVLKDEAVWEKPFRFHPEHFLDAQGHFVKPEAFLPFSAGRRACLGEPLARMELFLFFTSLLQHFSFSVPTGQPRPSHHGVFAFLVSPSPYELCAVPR

Compound	Activity (Heme [3])	Activity (Rhesus monkey)	ED50 (Plasmodium yoelii [9]) [mg/kg]	ED90 (Plasmodium yoelii [9]) [mg/kg]	Activity (Homo sapiens) [%]	Activity (Plasmodium yoelii [10])	Activity (Mus musculus) [%]	pIC50 [11]	pIC50 (Cytochrome P450 3A4 [12])	bioavailability [13] [%]	pIC50 (Cytochrome P450 1A2)	pIC50 (Plasmodium falciparum [14])	pIC50 (Plasmodium falciparum [15])	pIC50 (Cytochrome P450 2D6)	clearance [16] [L/h/kg]	ED50 (Plasmodium berghei) [mg/kg]	ED90 (Plasmodium berghei) [mg/kg]	clearance [18] [L/h/kg]	pIC50 (Cytochrome P450 2C9)	pIC50 (Plasmodium falciparum [19])	other results
CCN(CC)CCCC(C)Nc1ccnc2cc(Cl)ccc12 (configuration not stated) [CHLOROQUINE]	5.3	Toxic	3.3	4.4																	Activity (Heme [1]): 4.4; Activity (Heme [2]): 6.23; Activity (Plasmodium yoelii [4]): >40 mg/kg; Activity (Heme [5]): 3.8; Activity (Heme [6]): 4.7; Activity (Heme [7]): 4.69; Activity (Heme [8]): 4
CCNCc1cc(Nc2ccnc3cc(Cl)ccc23)ccc1O [DESETHYL AMODIAQUINE]					86	inactive	74	5.02	< 4.00												
CCNCc1ccc(Nc2ccnc3cc(Cl)ccc23)cc1O [DESETHYL ISOQUINE]									≤ 4.26	40	5.10	8.04	7.85	5.47	0.72	5.3	7.3	2.94	< 4.00	7.75	pIC50 (Cytochrome P450 3A4 [17]; read-out: IC50): < 4.00; pIC50 (Cytochrome P450 2C8): 4.64; pIC50 (Cytochrome P450 2C19): 4.21
CC(C)(C)NCc1ccc(Nc2ccnc3cc(Cl)ccc23)cc1O [GSK-369796]	5.23		3.8	5.4	88		93	5.12	< 4.00	100	4.54	7.95	7.90	5.52	0.378	2.8	4.7	0.87	≤ 4.05	7.88	clearance [20]: 1.02 L/h/kg; Activity (Plasmodium yoelii [21]): 20 mg/kg; bioavailability [22]: 89%; half-life [23]: 11 h; IC50 (Cytochrome P450 3A4 [17]): Active; bioavailability [24]: 100%; blood plasma ratio [25]: 15; bioavailability [26]: 68%; half-life [27]: 3 h; pIC50 (Cytochrome P450 2C8): 4.64; pIC50 (Cytochrome P450 2C19): 4.62; blood plasma ratio [28]: 1.2; clearance [29]: 1.56 L/h/kg
CCCCN(CCCC)CCC(O)c1cc2c(Cl)cc(Cl)cc2c2cc(C(F)(F)F)ccc12 (configuration not stated) [HALOFANTRINE]		Toxic																			
CCN(CC)Cc1ccc(Nc2ccnc3cc(Cl)ccc23)cc1O [ISOQUINE]						inactive		5.41				7.94	7.90		9.06	3.7	5.3			7.75	IC50 (Cytochrome P450 3A4 [17]): Active
